Screening data as filed in PubChem BioAssay.
This is a sample that favours compounds with a hit; in the whole collection about 2.4% have one here.
MIN6 prolif: inducers of MIN6 beta-cell proliferation, primary screen, ATP luminescence, uHTS; MIN6 cells proliferation, ATPlite luminescence, 48 h; cells starved in 0.2% serum; 100% = growth in 10% serum; proliferation, % at 10 µM; hit rate 0.29% among 330,000;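 active means compounds whose signal lies at least 3.5 SD above the mean of all wells on their plate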
SENP1 inh: human SENP1 catalytic domain inhibitors, primary screen, biochemical, FRET, uHTS | recombinant SENP1 catalytic domain, CyPet-SUMO1-YPet FRET cleavage | inhibition, % at 10 µM | hit rate 0.21% among 360,000 | AID 624204, 2012;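 active means inhibition at least 30% at 10 µM, raw YFP signal under a set limit, fluorescence ratio 0.5 to 1.5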
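material = recombinant human SENP1 catalytic domain, His6-tagged | quantity = 20 pM enzyme | reagent = 25 nM SUMO1 FRET substrate | compound dosing = 10 µM single point, 0.5% DMSO | timing = 50 min enzyme reaction, room temperature, light-protected | detection = FRET, CFP and YFP emission | control set = no-enzyme low, enzyme-DMSO high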
Myeloid diff 2: induction of myeloid progenitor differentiation, primary screen, cell-based, flow cytometry, MLPCN library; calls only at 10 µM; hit rate 1% among 360,000; ER-HoxA9 myeloid progenitors, lysozyme-GFP differentiation; AID 624256, 2012;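 active means normalized GFP-positive differentiation at or above the plate's own cutoff, the solvent-only control mean plus 3 SD; inconclusive means no clear call, values can overlap the other calls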;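 further: cells exposed to compound for four days before flow analysis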
MT1-MMP act inh: blockers of MT1-MMP proenzyme processing, primary screen, HT1080 RFP-PRO-GFP cells, GFP/RFP fluorescence | hit rate 0.061% among 360,000 | GFP/RFP ratio fluorescence, overnight; percent of plate control window, DMSO zero | GFP/RFP ratio change, % at 20 µM;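 active means GFP/RFP ratio change of at least 30% with cell ATP level not reduced by more than half and red fluorescence within 50% of control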
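Assay system: RFP-PRO-GFP reporter HT1080 cells; read-out basis: GFP/RFP fluorescence ratio; benchmarks: DMSO wells and RFP-L50D-GFP cells; doses: 20 µM single dose, 1% DMSO; schedule: overnight cell settling, then overnight compound exposure, 37 °C, 5% CO2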
DAGLB inh: DAGLB lipase inhibitors, primary screen, biochemical, fluorescence, HTS | hit rate 0.059% among 340,000 | AID 504411, 2011 | inhibition, % at 5.17 µM | HEK293T DAGLB membrane lysate, EnzChek fluorogenic substrate | Diacylglycerol lipase-beta (Homo sapiens), Q8NCG7; in the data active means inhibition above about 34%
NRP1-CendR mod: modulators of CendR peptide binding to NRP-1, primary screen, biochemical, fluorescence polarization, uHTS | Neuropilin-1 (Homo sapiens), O14786 | FAM-RPARPAR peptide binding to NRP-1 | inhibition, % at 25 µM | hit rate 0.85% among 360,000;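 active means inhibition or corrected inhibition above about 18%, plus a signal ratio from 0.5 to 1.5, limit read from the data, passing the limit was not always enough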
Target sequence (O14786 whole entry, looked up): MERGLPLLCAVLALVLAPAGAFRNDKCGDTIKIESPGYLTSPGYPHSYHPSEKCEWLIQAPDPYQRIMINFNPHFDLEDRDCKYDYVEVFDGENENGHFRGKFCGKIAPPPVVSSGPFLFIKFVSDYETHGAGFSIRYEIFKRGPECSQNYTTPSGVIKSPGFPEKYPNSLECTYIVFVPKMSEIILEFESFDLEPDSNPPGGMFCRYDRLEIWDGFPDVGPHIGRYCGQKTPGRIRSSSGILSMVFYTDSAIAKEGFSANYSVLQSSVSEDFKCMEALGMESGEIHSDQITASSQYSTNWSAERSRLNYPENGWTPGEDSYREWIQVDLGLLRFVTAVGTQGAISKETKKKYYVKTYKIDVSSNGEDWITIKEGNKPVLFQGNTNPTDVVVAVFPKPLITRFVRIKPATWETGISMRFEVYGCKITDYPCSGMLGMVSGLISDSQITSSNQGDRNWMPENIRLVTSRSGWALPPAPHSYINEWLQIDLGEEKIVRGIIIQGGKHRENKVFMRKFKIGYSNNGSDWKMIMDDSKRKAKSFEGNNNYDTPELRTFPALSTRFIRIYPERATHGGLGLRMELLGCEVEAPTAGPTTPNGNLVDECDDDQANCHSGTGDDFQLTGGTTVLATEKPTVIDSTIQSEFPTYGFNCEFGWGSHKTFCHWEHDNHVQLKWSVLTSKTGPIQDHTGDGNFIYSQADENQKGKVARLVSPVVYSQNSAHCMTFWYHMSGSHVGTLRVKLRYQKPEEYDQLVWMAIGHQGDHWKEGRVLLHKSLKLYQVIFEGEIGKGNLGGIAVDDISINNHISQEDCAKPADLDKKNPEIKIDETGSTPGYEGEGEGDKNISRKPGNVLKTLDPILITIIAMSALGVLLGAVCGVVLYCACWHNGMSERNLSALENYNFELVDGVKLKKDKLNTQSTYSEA
MT1-MMP conf: MT1-MMP activation inhibitors, hit retest, confirmation, single concentration, fluorescence, HT1080 RFP-PRO-GFP cells | shares compounds with MT1-MMP act inh | GFP and RFP fluorescence ratio, overnight | inhibition, % at 20 µM | hit rate 10% among 200 | AID 652235, 2013;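 active means inhibition of at least 50% in the primary cell screen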
Of the large screens only hits and unclear results are named; the others gave an inactive call (follow-up assays come after a bar, where shown).

Cc1cc2ccccc2n1CCNC(=O)c1ccc(Br)o1	MT1-MMP act inh 37.3 | MT1-MMP conf inactive
CCOc1cc(/C=C2\C(=O)N(c3nc(-c4ccc(Br)cc4)cs3)N=C2c2ccccc2)ccc1O	MT1-MMP act inh 62.9 | MT1-MMP conf inactive
CCC(c1ccccc1)c1noc(CCN(CC)CC)n1 (stereo unspecified)	none (no result: MIN6 prolif)
Cc1ccc2c(c1)-n1c(nc3ccc(C)cc3c1=O)C(Cc1ccccc1)NC2=O (stereo unspecified)	none (no result: SENP1 inh, Myeloid diff 2, MT1-MMP act inh, DAGLB inh, NRP1-CendR mod)
CN(C)c1ccc(C(C(=O)NCC2CCCO2)N(Cc2ccco2)C(=O)c2snc(C(N)=O)c2N)cc1 (stereo unspecified)	none
O=C(/C=C(\c1ccc(Cl)cc1)n1cncn1)c1ccc(Cl)cc1	MT1-MMP act inh 31.5 | MT1-MMP conf inactive
C=CCC1NS(=O)(=O)OCC1NC(=O)OCC(Cl)(Cl)Cl (stereo unspecified)	none
Cc1cc(C(=O)OCC(=O)NCCc2ccc(S(N)(=O)=O)cc2)c2ccccc2n1	none
Nc1ncnc(N)c1N=Nc1ccccc1	none
Cc1ccc(C)c(Nc2nc(N)c3ccccc3n2)c1	MT1-MMP act inh 31.3 | MT1-MMP conf inactive
CNc1ccccc1C(C)(C)c1cc(-c2cccc(OC)c2)no1	Myeloid diff 2 active, MT1-MMP act inh 46.6 (no result: DAGLB inh) | MT1-MMP conf 54.0
CN(C)/C=C/c1oc2ccc(O)cc2c1[N+](=O)[O-]	MT1-MMP act inh 58.3 | MT1-MMP conf 50.6
C[C@H](CO)N1C[C@H](C)[C@@H](CN(C)S(=O)(=O)c2ccc(F)cc2)Oc2ccc(NC(=O)CCN3CCOCC3)cc2C1=O	MT1-MMP act inh 31.6 | MT1-MMP conf inactive
CNc1ccccc1C(C)(C)c1cc(-c2ccco2)n[nH]1	MT1-MMP act inh 33.9 | MT1-MMP conf inactive
CCCn1c(=O)c(C(=O)NCCc2ccc(OC)cc2)c(O)c2ccccc21	none
Cc1ccc2nc(SCC(=O)N3N=C(c4cccs4)CC3c3ccc(F)cc3)nc(=O)n2c1 (stereo unspecified)	none (no result: MIN6 prolif)
C=CCn1cc(C(=O)OCC)c(=O)c2ccc(F)cc21	none
C[C@]12c3[nH]c4ccc(Cl)cc4c3CCN1C(=O)[C@@H](CC(=O)NCCC1=CCCCC1)C[C@@H]2C(=O)N1CCCCC1	none (no result: MIN6 prolif)
Cc1cc2ccccc2n1CCNC(=O)COc1ccccc1	MT1-MMP act inh 40.0 | MT1-MMP conf inactive
Cc1ccc(S(=O)(=O)Nc2c(C)nc3nc(C)[nH]n3c2=O)cc1	none
CCc1noc(C)c1C(=O)NNC(=O)COc1ccc(C)c(C)c1	none
CCOC(=O)CNS(=O)(=O)c1cc(-c2n[nH]c(=O)c3ccccc23)ccc1C	none (no result: MIN6 prolif)
C/C(=N\Nc1nc2ccccc2[nH]1)c1ccc([N+](=O)[O-])cc1	MT1-MMP act inh 51.0 | MT1-MMP conf inactive
C=C1N(C)c2cc([N+](=O)[O-])c(N)cc2C1(C)C	MT1-MMP act inh 36.4 | MT1-MMP conf inactive
Cc1c(C(=O)OCC(=O)NCC2CCCO2)oc2ccccc12 (stereo unspecified)	MT1-MMP act inh 33.2 | MT1-MMP conf inactive
Cc1cc2ccccc2n1CCNC(=O)Cc1cccc2ccccc12	MT1-MMP act inh 42.8 | MT1-MMP conf inactive
COc1ccc(NC(=O)C(=S)N2CCCC2)cc1	none
CCn1nc(NC(=O)c2cccnc2)c2cc3ccccc3nc21	none
O=C(Nc1ccc(S(=O)(=O)Nc2ncccn2)cc1)c1cccnc1	none
O=C1Nc2ccc(Br)cc2C1=Nc1cccnc1	none (no result: DAGLB inh)
Nc1nc(Nc2cccc(F)c2)nc2ccccc12	MT1-MMP act inh 34.6 | MT1-MMP conf inactive
COc1cc(NS(=O)(=O)c2ccc(C)cc2)c2c(c1N)C(=O)c1ccccc1C2=O	Myeloid diff 2 active, MT1-MMP act inh 47.2 (no result: MIN6 prolif) | MT1-MMP conf inactive
Cc1cc(C)c(S(=O)(=O)/N=C2\C=C(NS(=O)(=O)c3ccccc3)C(=O)c3ccccc32)c(C)c1	MT1-MMP act inh 41.4, NRP1-CendR mod 28.4 | MT1-MMP conf inactive
CCn1cc(CNC(=O)c2cccc([N+](=O)[O-])c2)cn1	none
CCC(=O)Nc1ccc2nc(C3CC3)n(Cc3ccccc3)c(=O)c2c1	none
O=C(Nc1ccncc1)c1ccc(-c2ccccc2)cc1	none
CC1(C)Cc2nc3sc4c(SCC(=O)O)ncnc4c3cc2CO1	none
O=C(O)c1cn(-c2ccc(F)cc2)c2cc(Cl)c(F)cc2c1=O	none (no result: Myeloid diff 2)
CCCCN(CC)S(=O)(=O)c1ccc2c(c1)n(C)c(=O)c(=O)n2C	none
O=[N+]([O-])c1cc(Br)c(O)c(C=Nc2ccc(N3CCOCC3)cc2)c1	MT1-MMP act inh 40.5 | MT1-MMP conf inactive
Cc1ccccc1C1=C/C(=C(\SS/C(C(=O)c2ccc(OCC(=O)O)c(Cl)c2Cl)=C2\C=C(c3ccccc3C)SS2)C(=O)c2ccc(OCC(=O)O)c(Cl)c2Cl)SS1	MT1-MMP act inh 33.8 (no result: MIN6 prolif) | MT1-MMP conf inactive
O=C(Nc1ccc(S(=O)(=O)Nc2ccccc2)cc1)C1COc2ccccc2O1 (stereo unspecified)	MT1-MMP act inh 31.4 | MT1-MMP conf inactive
O=C(N/N=C/C1CC=CCC1)c1cc2ccccc2cc1O (stereo unspecified)	MT1-MMP act inh 34.9 | MT1-MMP conf inactive
CO[C@@H]1CN(C)C(=O)c2cc(NC(=O)Nc3cc(F)ccc3F)ccc2OC[C@H](C)N(C(=O)c2cnccn2)C[C@@H]1C	none (no result: MIN6 prolif, DAGLB inh)
CC(C)(C)NS(=O)(=O)c1ccc(CCC(=O)N2CCOCC2)cc1	none
COc1cccc(C(C(=O)NC(C)(C)C)N(C(=O)CCC(=O)Nc2cc(C)on2)C(C)C)c1OC (stereo unspecified)	none
N#CCCN1CCCc2cc(N=Nc3ccc(C(F)(F)F)cc3)ccc21	MT1-MMP act inh 31.8 (no result: DAGLB inh) | MT1-MMP conf inactive
CCc1ccc(N2C(=O)CN(Cc3sccc3C)C2=S)cc1	none
COC(=O)c1ccc2c(c1)C(C)(C)C(/C=C/c1ccc(OC)c(OC)c1OC)=[N+]2C	Myeloid diff 2 inconclusive, MT1-MMP act inh 50.7 | MT1-MMP conf inactive
Cc1c(C(=O)O)c(O)cc2c1C(=O)c1c(O)c([C@@H]3O[C@H](CO)[C@@H](O)[C@H](O)[C@H]3O)c(O)c(O)c1C2=O	MT1-MMP act inh 49.7 | MT1-MMP conf inactive
